Assay results from ChEMBL document CHEMBL2169809, “Identification of high-affinity P2Y₁₂ antagonists based on a phenylpyrazole glutamic acid piperazine backbone” (J Med Chem, 2012).

Key:
[1] = target: P2Y purinoceptor 12 (Homo sapiens, UniProt Q9H244); test: Displacement of [33P]2-MeS-ADP from human recombinant P2Y12 receptor expressed in CHO cell membranes by scintillation counting method
[2] = tested on: Platelet; test: Inhibition of ADP-stimulated platelet aggregation in human platelet rich plasma by 96-well format based turbidimetric method; assay type: functional
Method in brief: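 Citrated (ACD-A) donor blood was spun at 150g for 15 min at room temperature to give PRP. PRP was adjusted with PPP to 3 × 10^8 platelets/mL. Compound, diluted in NaCl, was preincubated with hPRP for 5 min before ADP was added.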

[3] = tested on: Platelet; test: Inhibition of ADP-stimulated platelet aggregation in human platelet rich plasma by light transmission aggregometry based Born method; assay type: functional, cell-based

P2Y purinoceptor 12, sequence (Q9H244 whole entry): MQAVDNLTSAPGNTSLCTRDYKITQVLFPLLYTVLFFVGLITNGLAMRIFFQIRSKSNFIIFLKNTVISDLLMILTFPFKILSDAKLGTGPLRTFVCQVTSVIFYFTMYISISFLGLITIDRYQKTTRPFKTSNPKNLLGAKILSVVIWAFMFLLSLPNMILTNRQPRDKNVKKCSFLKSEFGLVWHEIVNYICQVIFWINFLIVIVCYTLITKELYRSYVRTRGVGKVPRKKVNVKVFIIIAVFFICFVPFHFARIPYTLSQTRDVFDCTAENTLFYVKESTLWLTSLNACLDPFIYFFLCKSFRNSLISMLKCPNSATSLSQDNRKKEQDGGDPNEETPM

| Ki [1] [nM] | IC50 [2] [nM] | IC50 [3] [nM] | SMILES |
| --- | --- | --- | --- |
| 80 | 1510 |  | CCOC(=O)N1CCN(C(=O)[C@H](CCC(=O)O)NC(=O)c2cc(OCC(=O)N3CCC[C@H]3C(=O)NC3CCC3)n(-c3ccccc3)n2)C[C@@H]1C |
| 242 | 3730 | 2460 | CCOC(=O)N1CCN(C(=O)[C@H](CCC(=O)O)NC(=O)c2cc(OCC(=O)C(C)(C)C)n(-c3ccccc3)n2)CC1 |
| 7.7 | 72 |  | CCOC(=O)N1CCN(C(=O)[C@H](CCC(=O)O)NC(=O)c2cc(OCC(=O)N3CCC[C@H]3C(=O)NC3CCC3)n(-c3ccccc3)n2)[C@H](C)C1 |
| 111 | 2210 |  | CCOC(=O)N1CCN(C(=O)[C@H](C)NC(=O)c2cc(OCC(=O)N3CCC[C@H]3C(=O)NC3CCC3)n(-c3ccccc3)n2)CC1 |
| 219 | 600 |  | CCOC(=O)N1CCN(C(=O)[C@H](CCC(=O)O)NC(=O)c2cc(OCC(=O)N3CCC[C@H]3C(=O)N3CCCC3)n(-c3ccccc3)n2)CC1 |
| 180 | 3770 |  | CCOC(=O)N1CCN(C(=O)[C@H](CCN)NC(=O)c2cc(OCC(=O)N3CCC[C@H]3C(=O)NC3CCC3)n(-c3ccccc3)n2)CC1 |
| 33 |  |  | CCOC(=O)N1CCN(C(=O)[C@H](CCC(=O)O)NC(=O)c2cc(OCC(=O)N3CCC[C@H]3c3ccccc3)n(-c3ccccc3)n2)CC1 |
| 42 | 76 |  | CCOC(=O)N1CCN(C(=O)[C@H](CCC(=O)O)NC(=O)c2cc(OCC(=O)N3CC[C@H]3C(=O)NC3CCC3)n(-c3ccccc3)n2)CC1 |
| 56 | 380 |  | CCOC(=O)N1CCN(C(=O)[C@H](CCC(=O)O)NC(=O)c2cc(OCC(=O)N3CCC[C@H]3c3nc(C)c[nH]3)n(-c3ccccc3)n2)CC1 |
| > 5000 | > 10000 |  | CCOC(=O)N1CCN(C(=O)[C@H](CCC(=O)O)NC(=O)c2cc(OCC(=O)N(CC)CC)n(-c3ccccc3)n2)CC1 |
| 71 | 1080 |  | O=C(O)CC[C@H](NC(=O)c1cc(OCC(=O)N2CCC[C@H]2C(=O)NC2CCC2)n(-c2ccccc2)n1)C(=O)N1CCN(C(=O)Oc2ccccc2)CC1 |
| 6.5 | 92 | 70 | CCCCOC(=O)N1CCN(C(=O)[C@H](CCCO)NC(=O)c2cc(OCC(=O)N3CCC[C@H]3C(=O)NC3CCC3)n(-c3ccccc3)n2)CC1 |
| 172 | 3610 |  | CCC[C@H](NC(=O)c1cc(OCC(=O)N2CCC[C@H]2C(=O)NC2CCC2)n(-c2ccccc2)n1)C(=O)N1CCN(C(=O)OCC)CC1 |
| 48 | 1200 |  | CCOC(=O)N1CCN(C(=O)[C@H](CNS(C)(=O)=O)NC(=O)c2cc(OCC(=O)N3CCC[C@H]3C(=O)NC3CCC3)n(-c3ccccc3)n2)CC1 |
| 23 |  |  | CCOC(=O)N1CCN(C(=O)[C@H](CCNS(C)(=O)=O)NC(=O)c2cc(OCC(=O)N3CCC[C@H]3C(=O)NC3CCC3)n(-c3ccccc3)n2)CC1 |
| 183 | 1900 |  | CCOC(=O)N1CCN(C(=O)[C@@H](NC(=O)c2cc(OCC(=O)N3CCC[C@H]3C(=O)NC3CCC3)n(-c3ccccc3)n2)C(C)C)CC1 |
| 238 | 3130 |  | CCOC(=O)N1CCN(C(=O)[C@H](CCC(=O)O)NC(=O)c2cc(OCC(=O)N3CCC(C(=O)NC4CCC4)C3)n(-c3ccccc3)n2)CC1 (some centres not stated) |
| 536 | 1460 |  | CCOC(=O)N1CCN(C(=O)[C@H](CCC(=O)O)NC(=O)c2cc(OCC(=O)N3CCC[C@H]3C(=O)NC)n(-c3ccccc3)n2)CC1 |
| 5 | 40 | 69 | CCOC(=O)N1CCN(C(=O)[C@H](CCc2nnn[nH]2)NC(=O)c2cc(OCC(=O)N3CCC[C@H]3C(=O)NC3CCC3)n(-c3ccccc3)n2)CC1 |
| 14 | 1830 |  | CCCSc1nc(N[C@@H]2C[C@H]2c2ccc(F)c(F)c2)c2nnn([C@@H]3C[C@H](OCCO)[C@@H](O)[C@H]3O)c2n1 [TICAGRELOR] |
| 613 | 2940 |  | CCOC(=O)N1CCN(C(=O)[C@H](CCC(=O)O)NC(=O)c2cc(OCC(=O)N3CC(C(=O)NC4CCC4)C3)n(-c3ccccc3)n2)CC1 |
| 0.8 | 19 | 13 | CCCCOC(=O)N1CCN(C(=O)[C@H](CCC(=O)O)NC(=O)c2cc(OCC(=O)N3CCC[C@H]3C(=O)NC3CCC3)n(-c3ccccc3)n2)CC1 |
| 207 | > 5000 |  | CCOC(=O)N1CCN(C(=O)[C@H](CC(C)C)NC(=O)c2cc(OCC(=O)N3CCC[C@H]3C(=O)NC3CCC3)n(-c3ccccc3)n2)CC1 |
| 41 | 17 | 70 | CCOC(=O)N1CCN(C(=O)[C@H](CCC(=O)O)NC(=O)c2cc(OCC(=O)N3CCC[C@H]3C(=O)NC(C)(C)C)n(-c3ccccc3)n2)CC1 |
| 2720 | 9050 |  | CCOC(=O)N1CCN(C(=O)[C@H](CCC(=O)O)NC(=O)c2cc(OCC(N)=O)n(-c3ccccc3)n2)CC1 |

| Ki [1] [nM] | IC50 [2] [nM] | IC50 [3] [nM] | SMILES |
| --- | --- | --- | --- |
|  | 50 | 79 | CCCCOC(=O)N1CCN(C(=O)[C@H](CCc2nnn[nH]2)NC(=O)c2cc(OCC(=O)N3CCC[C@H]3C(=O)NC3CCC3)n(-c3ccccc3)n2)CC1 |
| 5.7 | 124 |  | O=C(O)CC[C@H](NC(=O)c1cc(OCC(=O)N2CCC[C@H]2C(=O)NC2CCC2)n(-c2ccccc2)n1)C(=O)N1CCN(C(=O)OCc2ccccc2)CC1 |
| 130 | 1230 |  | O=C(O)CC[C@H](NC(=O)c1cc(OCC(=O)N2CCC[C@H]2C(=O)NC2CCC2)n(-c2ccccc2)n1)C(=O)N1CCN(C(=O)c2ccccc2)CC1 |
| 54 | 430 |  | CCOC(=O)N1CCN(C(=O)[C@H](CCC(=O)O)NC(=O)c2cc(OCC(=O)N3CCC[C@H]3C(=O)NC3CCC3)n(-c3ccccc3)n2)[C@@H](C)C1 |
| 283 | 3100 |  | CCOC(=O)N1CCN(C(=O)[C@H](CCC(=O)O)NC(=O)c2cc(OCC(=O)N3CCC[C@H]3C(N)=O)n(-c3ccccc3)n2)CC1 |
| 27 | 220 |  | CCOC(=O)N1CCN(C(=O)[C@H](CCC(=O)O)NC(=O)c2cc(OCC(=O)N3CCC[C@H]3C(=O)N(C)C3CCC3)n(-c3ccccc3)n2)CC1 |
| 56 |  |  | CCOC(=O)N1CCN(C(=O)[C@H](CCC(=O)O)NC(=O)c2cc(OCC(=O)N3CCC[C@H]3C(=O)NC(C)C)n(-c3ccccc3)n2)CC1 |
| 5 | 14 |  | O=C(O)CC[C@H](NC(=O)c1cc(OCC(=O)N2CCC[C@H]2C(=O)NC2CCC2)n(-c2ccccc2)n1)C(=O)N1CCN(C(=O)OC2CCC2)CC1 |
| 40 | 1330 |  | O=C(O)CC[C@H](NC(=O)c1cc(OCC(=O)N2CCC[C@H]2C(=O)NC2CCC2)n(-c2ccccc2)n1)C(=O)N1CCC(C(=O)c2ccccc2)CC1 |
| 105 | 13 |  | CCOC(=O)N1CCN(C(=O)[C@H](CCC(=O)O)NC(=O)c2cc(OCC(=O)N3CCC[C@H]3C(=O)NC3CC3)n(-c3ccccc3)n2)CC1 |
| 303 | 475 |  | CCNC(=O)[C@@H]1CCCN1C(=O)COc1cc(C(=O)N[C@@H](CCC(=O)O)C(=O)N2CCN(C(=O)OCC)CC2)nn1-c1ccccc1 |
| 459 | 1370 |  | CCOC(=O)N1CCN(C(=O)[C@H](CCC(=O)O)NC(=O)c2cc(OCC(=O)N3CC[C@@H](O)C3)n(-c3ccccc3)n2)CC1 |
| 202 | 2400 |  | CCOC(=O)N1CCN(C(=O)[C@H](CCCCO)NC(=O)c2cc(OCC(=O)N3CCC[C@H]3C(=O)NC3CCC3)n(-c3ccccc3)n2)CC1 |
| 19 | 100 | 72 | CCOC(=O)N1CCN(C(=O)[C@H](CCC(=O)O)NC(=O)c2cc(OCC(=O)N3CCC[C@H]3C(=O)NCC3CCC3)n(-c3ccccc3)n2)CC1 |
| 66 | 58 | 91 | CCCNC(=O)[C@@H]1CCCN1C(=O)COc1cc(C(=O)N[C@@H](CCC(=O)O)C(=O)N2CCN(C(=O)OCC)CC2)nn1-c1ccccc1 |
| > 5000 | > 10000 |  | CCOC(=O)N1CCN(C(=O)[C@H](CCC(=O)O)NC(=O)c2cc(=O)n(-c3ccccc3)[nH]2)CC1 |
| 82 | 1880 |  | CCCCOC(=O)NC1CCN(C(=O)[C@H](CCC(=O)O)NC(=O)c2cc(OCC(=O)N3CCC[C@H]3C(=O)NC3CCC3)n(-c3ccccc3)n2)C1 (some centres not stated) |
| 42 | 675 |  | CCOC(=O)N1CCN(C(=O)[C@H](CCNC(C)=O)NC(=O)c2cc(OCC(=O)N3CCC[C@H]3C(=O)NC3CCC3)n(-c3ccccc3)n2)CC1 |
| 30 | 790 |  | COc1cccc(N2CCN(C(=O)[C@H](CCC(=O)O)NC(=O)c3cc(OCC(=O)N4CCC[C@H]4C(=O)NC4CCC4)n(-c4ccccc4)n3)CC2)c1 |
| 958 |  |  | CCOC(=O)N1CCN(C(=O)[C@H](CCC(=O)O)NC(=O)c2cc(OCC(=O)N3CCC[C@@H]3C(=O)NC3CC3)n(-c3ccccc3)n2)CC1 |
| 51 | 335 |  | CCOC(=O)N1CCN(C(=O)[C@H](CCC(=O)O)NC(=O)c2cc(OCC(=O)N3CCC[C@H]3C(=O)NC3CCC3)n(-c3ccccc3)n2)C[C@H]1C |
| 173 | 900 |  | CCOC(=O)N1CCN(C(=O)[C@H](CCC(=O)O)NC(=O)c2cc(OCC(=O)N3CCCC3=O)n(-c3ccccc3)n2)CC1 |
| 574 | 7410 |  | CCOC(=O)N1CCN(C(=O)[C@H](CCC(=O)O)NC(=O)c2cc(OCC(=O)C3CCC3)n(-c3ccccc3)n2)CC1 |
| 23 | 2810 |  | CNc1cc2[nH]c(=O)n(-c3ccc(NC(=O)NS(=O)(=O)c4ccc(Cl)s4)cc3)c(=O)c2cc1F [ELINOGREL] |
| 86 | 2600 |  | CCOC(=O)N1CCN(C(=O)[C@H](CCC(=O)O)NC(=O)c2cc(OC(C)(C)C(=O)OCC)c3ccc(C)cc3n2)CC1 |

| SMILES | Ki [1] [nM] | IC50 [2] [nM] | IC50 [3] [nM] |
| --- | --- | --- | --- |
| CCCCOC(=O)N1CCC(NC(=O)[C@H](CCC(=O)O)NC(=O)c2cc(OCC(=O)N3CCC[C@H]3C(=O)NC3CCC3)n(-c3ccccc3)n2)C1 (some centres not stated) | 193 | > 5000 |  |
| CCOC(=O)N1CCC(NC(=O)[C@H](CCC(=O)O)NC(=O)c2cc(OCC(=O)N3CCC[C@H]3C(=O)NC3CCC3)n(-c3ccccc3)n2)CC1 | > 5000 | > 5000 |  |
